Source: PubChem BioAssay
Sampled rows, rich in hits. Any-hit rate of the full collection: about 2.2%.
Rtt109 HAT inh – inhibitors of C. albicans Rtt109/Vps75 HAT, primary screen, biochemical, ThioGlo CoA-SH fluorescence, plate reader. inhibition, % at 34.9 µM. hit rate 0.16% among 330,000. purified Rtt109/Vps75, 4 h;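 active means inhibition of at least 50% in every replicate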
Target sequence (Q5AAJ8 whole entry, looked up): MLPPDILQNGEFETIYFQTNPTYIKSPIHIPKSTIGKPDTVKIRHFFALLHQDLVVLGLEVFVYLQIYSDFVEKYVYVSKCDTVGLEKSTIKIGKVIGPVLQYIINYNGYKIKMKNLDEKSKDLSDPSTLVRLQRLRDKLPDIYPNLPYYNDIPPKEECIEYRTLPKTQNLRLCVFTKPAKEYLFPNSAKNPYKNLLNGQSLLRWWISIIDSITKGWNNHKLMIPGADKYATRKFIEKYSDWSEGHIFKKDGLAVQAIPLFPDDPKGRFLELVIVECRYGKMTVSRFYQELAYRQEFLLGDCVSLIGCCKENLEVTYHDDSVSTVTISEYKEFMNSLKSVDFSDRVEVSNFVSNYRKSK
dFosB act-1 – activators of delta FosB homodimer, primary screen, biochemical, fluorescence polarization, TAMRA-CDK5 oligo, single point. hit rate 0.99% among 340,000. Protein FosB (Mus musculus), P13346. purified delta FosB; percent of positive-control signal above neutral wells. AID 493131, 2011. activation, % at 25 µM;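 active means mean activation above about 17%, with every replicate also reaching it, limit read from the data, passing the limit was not always enough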
CAL PDZ FP-1 – untagged CAL PDZ binding inhibitors, primary screen, biochemical, fluorescence polarization, HTS; hit rate 0.92% among 300,000; inhibition, % at 24.9 µM; purified CAL PDZ, TMR-peptide fluorescence polarization, 1 h; AID 602252, 2012;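 active means mean inhibition of at least 30% with at least half of replicates also reaching 30%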;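 further: 0% = DMSO neutral control and 100% = excess unlabeled competitor peptide PRC23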
CAL PDZ FP-2 – CAL PDZ peptide-binding inhibitors, primary screen, biochemical, fluorescence polarization, Cer-tagged CAL PDZ, HTS. hit rate 0.02% among 330,000. AID 504414, 2011. purified CAL PDZ, TMR-peptide fluorescence polarization, 1 h. Golgi-associated PDZ and coiled-coil motif-containing protein (Homo sapiens), Q9HD26. inhibition, % at 20 µM;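 active means highest replicate inhibition of at least 40%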;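 further: plate controls were DMSO neutral control wells for no effect and unlabeled competitor peptide control wells for full effect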
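Material – purified CerCALP PDZ construct · Detection – FP readout, S and P plane fluorescence · Measure – percent inhibition from loss of millipolarization · Controls – unlabelled peptide for full inhibition, DMSO wells as neutral · Probe or stimulus – TMR-labelled reporter peptide T*-PRC34 bound in PDZ groove · Times – 1 h at RT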
CDK5 p35 inh – inhibitors of human CDK5/p35 kinase, primary screen, biochemical, single concentration | inhibition, % at 10 µM | hit rate 0.01% among 330,000 | Recombinant CDK5/p35, ADP-Glo luminescence, 60 min | Cyclin-dependent kinase 5 (Homo sapiens) + Cyclin-dependent kinase 5 activator 1 (Homo …;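 active means highest replicate inhibition of at least 50% and at least 75% of replicates reaching 50%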;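 further: plate controls were DMSO neutral control for no effect and GW8510 at 10 µM for full effect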
DYRK1A inh – rat Dyrk1A kinase inhibitors, primary screen, biochemical, single point, plate reader; Dual specificity tyrosine-phosphorylation-regulated kinase 1A (Rattus norvegicus), Q63470; ADP-Glo luminescence, NFATc1 peptide; inhibition, % at 12.5 µM; hit rate 0.43% among 310,000; in the data active means inhibition above about 50%;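 further: plate controls were vehicle with enzyme for no effect and no enzyme for full effect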
dFosB act-2 – activators of mouse delta FosB DNA binding, confirmation, biochemical, fluorescence polarization, TAMRA-CDK5 oligo, cherry-picked samples; shares compounds with dFosB act-1; purified delta FosB; normalised: neutral wells 0, positive control 100; activation, % at 24.9 µM; 2,400 tested, under 10 active; AID 588690, 2011;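 active means highest replicate activation at or above 34% and every replicate reaching that threshold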;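 further: higher polarization means more probe DNA bound by delta FosB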
Starred values were filed as active, the others as inactive; ? = inconclusive; . = no result shown.

SMILES | Rtt109 HAT inh | dFosB act-1 | CAL PDZ FP-1 | CAL PDZ FP-2 | CDK5 p35 inh | DYRK1A inh | dFosB act-2
O=C(Cn1cnc2c(oc3ccccc32)c1=O)NCCc1ccccc1 | -4 | 61* | 1 | -2 | 0 | -1 | -3
O=C(Nc1ccc(-c2nnn(CC(=O)N3CCN(C(=O)c4ccco4)CC3)n2)cc1)c1ccc(F)cc1 | 10 | 35* | -4 | -1 | 2 | 2 | 5
CNc1nc(N/N=C/c2cc3c(cc2[N+](=O)[O-])OCO3)nc(Nc2ccccc2)n1 | 15 | 55* | 1 | -4 | -2 | 37 | 6
CC(C)CN1C(=O)c2ccc(NC(=O)c3cccs3)cc2C1=O | 0 | -5 | . | -3 | -2 | 4 | .
CN1c2ccccc2C(C)(C)[C@]12C=Cc1cc(O)ccc1O2 | 4 | -13 | -3 | -1 | 0 | 1 | .
O=[N+]([O-])c1ccc(OCc2cnc(Cl)s2)c([N+](=O)[O-])c1 | -4 | -4 | . | -1 | 0 | 2 | .
CCOc1cc(/C=N/N2CCN(Cc3ccccc3)CC2)ccc1O | -1 | 3 | -3 | 0 | -1 | . | .
O=[N+]([O-])c1ccc(/C=N/Nc2nc(NCc3ccccc3)nc(N3CCOCC3)n2)cc1 | 1 | 27* | -2 | -5 | -1 | -2 | 2
COc1ccc(Cl)cc1NC(=O)NCc1ccc2c(c1)OCO2 | -6 | 62* | -1 | -2 | 1 | -4 | 5
Cc1cc(C(=O)N2CCCC(C(=O)c3cccc(C(F)(F)F)c3)C2)nc(C)n1 (stereo not given) | 1 | 3 | -5 | -1 | 0 | -3 | .
CN1/C(=C\C(=O)COC(=O)CNC(=O)c2ccc3ccccc3c2)C(C)(C)c2ccccc21 | 8 | 34* | 2 | 0 | 0 | -2 | 1
COc1ccc(Cn2c(=S)[nH]c3cc(C(=O)NCc4cccnc4)ccc3c2=O)cc1 | 0 | 24* | -4 | -1 | 0 | -10 | 1
Cc1ccc(N(CC(=O)NCc2ccccc2)C(=O)CCC(=O)Nc2ccccn2)cc1 | -14 | -2 | -6 | -1 | 1 | -5 | .
O=C(N/N=C/c1ccccn1)c1cc(-c2cccc3ccccc23)n[nH]1 | . | -24 | -3 | -7 | -1 | 23 | .
Oc1ccc(/C=N/Nc2cc(N3CCOCC3)nc(N3CCOCC3)n2)cc1 | 33 | -14 | -1 | -3 | 0 | 19 | .
CC(Sc1ccccc1)C(=O)NN=C1CCCCCC1 (stereo not given) | 9 | 1 | . | -1 | -3 | -1 | .
CC(=O)c1c(C)[nH]c(C(=O)OCC(=O)c2ccc3c(c2)NC(=O)CO3)c1C | 1 | 30* | 81* | -1 | -1 | . | 4
Cc1cc(Br)ccc1SCC(=O)OC/C(O)=C(\C#N)c1nc2ccccc2[nH]1 | 3 | 52* | 0 | 0 | 0 | 1 | 4
CC(=O)Nc1ccc(N2C(=O)c3ccc(C(=O)Nc4nnc(SCc5ccc(F)cc5)s4)cc3C2=O)cc1 | -1 | 56* | -10 | -4 | 0 | -2 | 2
COc1ccc(CNC(=O)CN(c2ccccc2)S(=O)(=O)N(C)C)cc1 | 4 | 1 | 3 | -1 | 0 | 4 | .
CCc1nonc1NC(=O)c1oc2ccc(F)cc2c1C | -4 | 35* | . | 0 | 0 | 1 | 1
CC(=O)N1CSCC1C(=O)NNS(=O)(=O)c1cccc(C(F)(F)F)c1 (stereo not given) | -1 | -1 | -11 | 0 | 0 | 3 | .
COCCNS(=O)(=O)c1cc(-c2nn(C)c(=O)c3ccccc23)ccc1C | 4 | -3 | 2 | -3 | 1 | 8 | .
COc1ccc(C(C[N+](=O)[O-])c2c(-c3ccccc3)cc3ccccn23)cc1OC (stereo not given) | 13 | 3 | -1 | 1 | 0 | 5 | .
COc1cc(NC(=O)c2cc([N+](=O)[O-])ccc2NC(=O)CNCc2ccccn2)cc(OC)c1 | 10 | 35* | 0 | -2 | -2 | 1 | -1
SMILES | Rtt109 HAT inh | dFosB act-1 | CAL PDZ FP-1 | CAL PDZ FP-2 | CDK5 p35 inh | DYRK1A inh | dFosB act-2
CCc1nc2c(nnn2Cc2ccc(F)cc2)c(=O)[nH]1 | -14 | 4 | 5 | -2 | 0 | -3 | .
Nc1nc(Oc2ccc(F)cc2)c(Br)c(=O)[nH]1 | 6 | -10 | -1 | -1 | 7 | 6 | .
O=C(Nc1ccc(Oc2ccc3c(c2)C(=O)N(c2ccc(O)cc2)C3=O)cc1)c1cccs1 | -3 | 61* | -3 | -2 | -1 | -6 | -4
COc1cccc(NC(=O)CN2C(=O)NC3(CCCc4ccccc43)C2=O)c1 (stereo not given) | 0 | -5 | . | -2 | -9 | 4 | .
O=C(Cn1cnc2c(nnn2-c2cccc(Cl)c2)c1=O)NCc1ccccc1 | 2 | 68* | . | -1 | 2 | -4 | 1
O=C(Nc1cccc2c1CCCC2)C1CCCN(S(=O)(=O)c2cccc3nonc23)C1 (stereo not given) | -5 | 24* | -2 | 0 | 0 | -1 | 4
CCOC(=O)c1ccc(NC(=O)CN2C(=O)NC3(CCC(C)CC3)C2=O)cc1 (stereo not given) | -11 | ? | . | -1 | 0 | 1 | .
Cc1cccc(N(Cc2ccccc2)C(=O)c2ccc(CS(C)(=O)=O)cc2)c1 | 0 | -13 | -7 | -4 | 0 | -7 | .
CC(C)C(=O)Nc1cccc(NC(=S)NC(=O)c2ccc(Cl)cc2)c1 | -2 | 28* | -3 | -1 | -1 | 2 | 1
Cc1ccc(NC(=O)c2sc3ncn(CC(=O)N4CCN(c5ccccn5)CC4)c(=O)c3c2C)cc1Cl | -2 | 35* | -2 | 0 | 0 | -2 | 1
C#CCn1c(=NC(=O)c2ccc(S(=O)(=O)N3CCCc4ccccc43)cc2)sc2cc(S(N)(=O)=O)ccc21 | 6 | 59* | -2 | -2 | 0 | -1 | 2
CC(C)(C)OC(=O)N1CCC(C(=O)Nc2cccc(C(=O)N3CCCCC3)c2)CC1 | -1 | 0 | -3 | -1 | 1 | 7 | .
COc1cccc(C(=O)Nc2ccc(NC(=O)c3ccco3)c(Cl)c2)c1 | 13 | 23* | 2 | 0 | 1 | 2 | 3
Cc1c(C(=O)OCC(=O)Nc2ccc(S(N)(=O)=O)cc2)oc2c1ccc1ccccc12 | -6 | 29* | 4 | 0 | 1 | 11 | 2
O=C(COC(=O)c1ccc2ncsc2c1)NCc1cccc(Cl)c1 | -6 | -13 | -3 | -1 | 0 | . | .
